In ChEMBL document CHEMBL1149096 (J Med Chem, 2004):
Several values for one entry are separate records, joined by “and”; a condition that tells them apart may be missing. Identical values can stand only once.

biological target: Delta-type opioid receptor (Rattus norvegicus, UniProt P33533); assay: Binding affinity at opioid receptor delta 1 by displacement of [3H]DADLE in rat brain membrane; type: cell membranes; settings: not given
Sequence (P33533 whole entry): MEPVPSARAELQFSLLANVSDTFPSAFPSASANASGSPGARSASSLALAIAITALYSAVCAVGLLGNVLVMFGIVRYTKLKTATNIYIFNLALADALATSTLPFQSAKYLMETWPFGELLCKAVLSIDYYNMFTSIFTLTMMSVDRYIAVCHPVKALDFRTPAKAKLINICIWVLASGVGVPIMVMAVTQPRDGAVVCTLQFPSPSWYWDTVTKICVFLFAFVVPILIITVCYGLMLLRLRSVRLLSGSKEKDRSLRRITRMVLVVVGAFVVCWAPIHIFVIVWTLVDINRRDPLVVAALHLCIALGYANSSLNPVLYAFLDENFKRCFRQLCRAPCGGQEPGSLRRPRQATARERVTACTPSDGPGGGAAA

Row | SMILES | Ki
1 | C[C@@H](NC(=O)[C@@H](N)Cc1ccc(O)cc1)C(=O)NCC(=O)N(C)[C@@H](Cc1ccccc1)C(=O)NCCO [DAMGO] | 469 nM
2 | Oc1ccc2c3c1O[C@H]1c4[nH]c5ccccc5c4C[C@@]4(O)[C@@H](C2)N(CC2CC2)CC[C@]314 [NALTRINDOLE] | 1.6 nM
3 | COc1ccc2c3c1O[C@H]1c4ncc(-c5ccc(Br)cc5)cc4C[C@@]4(O)[C@@H](C2)N(C)CC[C@]314 | 23 nM
4 | CN1CC[C@]23c4c5ccc(O)c4O[C@H]2c2ncc(-c4ccc(Br)cc4)cc2C[C@@]3(O)[C@H]1C5 | 4 nM

biological target: Mu-type opioid receptor (Cavia porcellus) (UniProt P97266); settings: Ileum, filed as agonist
Sequence (P97266 whole entry): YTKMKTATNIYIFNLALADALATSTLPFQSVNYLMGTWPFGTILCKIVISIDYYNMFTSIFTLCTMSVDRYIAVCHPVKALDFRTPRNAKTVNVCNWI

Row | SMILES | Ke
5 | Oc1ccc2c3c1O[C@H]1c4ncc(-c5ccc(Cl)cc5)cc4C[C@H]4[C@@H](C2)N(CC2CC2)CC[C@]314 | Agonist

biological target: Delta-type opioid receptor (Mus musculus) (UniProt P32300); assay: Agonist activity by the max response towards opioid receptor delta 1 induced contractions in mouse vas deferens (MVD) smooth muscle contraction assays; type: functional, tissue-based; settings: not given
In short: (§1)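 Electrically stimulated MVD (male ICR mice, 25-40 g) and GPI longitudinal muscle myenteric plexus strips (male Hartley guinea pigs, 250-500 g). Baths held 37 °C oxygenated Krebs bicarbonate (Mg-free for MVD), tension 1 g GPI / 0.5 g MVD. Stimulation 0.1 Hz, 0.4 ms pulses (2 ms MVD), supramaximal voltage. […] IC50 from two to four tissues by nonlinear least squares.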

Sequence of Delta-type opioid receptor (Mus musculus) (P32300 whole entry): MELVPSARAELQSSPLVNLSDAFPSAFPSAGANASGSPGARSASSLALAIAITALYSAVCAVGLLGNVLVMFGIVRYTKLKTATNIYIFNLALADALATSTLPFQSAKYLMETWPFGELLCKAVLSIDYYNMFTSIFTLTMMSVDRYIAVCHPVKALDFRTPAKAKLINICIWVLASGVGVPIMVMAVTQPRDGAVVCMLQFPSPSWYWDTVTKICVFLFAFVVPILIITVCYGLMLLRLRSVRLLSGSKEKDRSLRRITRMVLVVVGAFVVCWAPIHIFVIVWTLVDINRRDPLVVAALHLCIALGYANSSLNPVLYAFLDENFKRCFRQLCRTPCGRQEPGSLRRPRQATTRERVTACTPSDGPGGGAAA

Row | SMILES | Response
6 | Oc1ccc2c3c1O[C@H]1c4ncc(-c5ccc(Cl)cc5)cc4C[C@H]4[C@@H](C2)N(CC2CC2)CC[C@]314 | 7.9%

biological target: Opioid receptors; mu & delta (Rattus norvegicus) (UniProt P33533+P33535); assay: Selectivity given as ratio of mu receptor to delta receptor; type: protein assay; settings: not given
Sequence (P33533 whole entry, looked up): as the sequence (P33533 whole entry) above
Sequence (P33535 whole entry, looked up): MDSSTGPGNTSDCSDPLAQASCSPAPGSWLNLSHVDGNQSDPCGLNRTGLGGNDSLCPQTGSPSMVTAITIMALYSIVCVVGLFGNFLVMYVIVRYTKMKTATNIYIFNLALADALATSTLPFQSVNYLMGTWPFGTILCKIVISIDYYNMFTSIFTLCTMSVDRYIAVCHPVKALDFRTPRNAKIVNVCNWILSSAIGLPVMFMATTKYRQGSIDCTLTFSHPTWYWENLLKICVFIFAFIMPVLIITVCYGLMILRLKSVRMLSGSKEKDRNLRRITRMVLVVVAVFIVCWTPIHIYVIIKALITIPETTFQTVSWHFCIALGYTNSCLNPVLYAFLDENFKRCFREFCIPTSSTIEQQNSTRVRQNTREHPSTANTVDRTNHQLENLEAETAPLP

Row | SMILES | Ratio
7 | Oc1ccc2c3c1O[C@H]1c4ncccc4C[C@@]4(O)[C@@H](C2)N(CC2CC2)CC[C@]314 | 1.9
8 | Oc1ccc2c3c1O[C@H]1c4ncc(-c5ccc(Cl)cc5)cc4C[C@H]4[C@@H](C2)N(CC2CC2)CC[C@]314 | 24
9 | Oc1ccc2c3c1O[C@H]1c4ncc(-c5ccccc5)cc4C[C@@]4(O)[C@@H](C2)N(CC2CC2)CC[C@]314 | 16
10 | COc1ccc2c3c1O[C@H]1c4ncc(-c5ccc(Br)cc5)cc4C[C@@]4(O)[C@@H](C2)N(C)CC[C@]314 | 82
11 | CN1CC[C@]23c4c5ccc(O)c4O[C@H]2c2ncc(-c4ccc(Br)cc4)cc2C[C@@]3(O)[C@H]1C5 | 49

biological target: T1, Mu-type opioid receptor (Cavia porcellus, UniProt P97266); assay: Apparent binding affinity of compound was determined by antagonism towards Opioid receptor mu 1 in [35S]GTP-gamma-S, binding assay in guinea pig caudate; type: functional; settings: not given
T1 sequence (P97266 whole entry): as the sequence (P97266 whole entry) above

Row | SMILES | Ki
12 | Oc1ccc2c3c1O[C@H]1c4ncc(-c5ccc(Cl)cc5)cc4C[C@@]4(O)[C@@H](C2)N(CC2CC2)CC[C@]314 | 7.8 nM
13 | Oc1ccc2c3c1O[C@H]1c4ncc(-c5ccc(Cl)cc5)cc4C[C@H]4[C@@H](C2)N(CC2CC2)CC[C@]314 | 9.2 nM

biological target: T1, Mu-type opioid receptor; assay: Inhibitory concentration for inhibition of Opioid receptor mu 1 induced contractions in guinea pig ileum (GPI) smooth muscle assays; type: functional, tissue-based; settings: not given
In short: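 Electrically stimulated MVD (male ICR mice, 25-40 g) and GPI longitudinal muscle myenteric plexus strips (male Hartley guinea pigs, 250-500 g). Baths held 37 °C oxygenated Krebs bicarbonate (Mg-free for MVD), tension 1 g GPI / 0.5 g MVD. Stimulation 0.1 Hz, 0.4 ms pulses (2 ms MVD), supramaximal voltage. IC50 from two to four tissues by nonlinear least squares.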

Row | SMILES | IC50
14 | Oc1ccc2c3c1O[C@H]1c4ncc(-c5ccc(Cl)cc5)cc4C[C@@]4(O)[C@@H](C2)N(CC2CC2)CC[C@]314 | 163 nM
15 | Oc1ccc2c3c1O[C@H]1c4ncc(-c5ccc(Cl)cc5)cc4C[C@H]4[C@@H](C2)N(CC2CC2)CC[C@]314 | 109 nM

biological target: T1, Mu-type opioid receptor; assay: Agonistic activity towards Opioid receptor mu 1 was determined in [35S]GTP-gamma-S, binding assay in guinea pig caudate; g = not active as an agonist; type: functional; settings: not given
In short: (§2)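 Guinea pig caudate membranes (10-20 µg protein) incubated 3 h at 22 °C in Tris-HCl pH 7.4 containing 100 mM NaCl, 10 mM MgCl2, 1 mM EDTA, 100 µM GDP and 0.05-0.1 nM [35S]GTP-γ-S, then filtered and counted. Nonspecific binding defined with 10 µM GTP-γ-S. Site isolation used CTAP, nor-BNI, NTI or TIPP. […] Three experiments pooled; logistic fit.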

Row | SMILES | EC50
16 | Oc1ccc2c3c1O[C@H]1c4ncc(-c5ccc(Cl)cc5)cc4C[C@@]4(O)[C@@H](C2)N(CC2CC2)CC[C@]314 | Not Active
17 | Oc1ccc2c3c1O[C@H]1c4[nH]c5ccccc5c4C[C@@]4(O)[C@@H](C2)N(CC2CC2)CC[C@]314 [NALTRINDOLE] | Not Active
18 | Oc1ccc2c3c1O[C@H]1c4ncc(-c5ccc(Cl)cc5)cc4C[C@H]4[C@@H](C2)N(CC2CC2)CC[C@]314 | Not Active

organism: Cavia porcellus; assay: Selectivity given as ratio of kappa receptor to delta receptor; settings: not given

Row | SMILES | Ratio
19 | Oc1ccc2c3c1O[C@H]1c4ncccc4C[C@@]4(O)[C@@H](C2)N(CC2CC2)CC[C@]314 | 11
20 | Oc1ccc2c3c1O[C@H]1c4ncc(-c5ccc(Cl)cc5)cc4C[C@H]4[C@@H](C2)N(CC2CC2)CC[C@]314 | 2.3
21 | Oc1ccc2c3c1O[C@H]1c4ncc(-c5ccccc5)cc4C[C@@]4(O)[C@@H](C2)N(CC2CC2)CC[C@]314 | 20
22 | COc1ccc2c3c1O[C@H]1c4ncc(-c5ccc(Br)cc5)cc4C[C@@]4(O)[C@@H](C2)N(C)CC[C@]314 | 320
23 | CN1CC[C@]23c4c5ccc(O)c4O[C@H]2c2ncc(-c4ccc(Br)cc4)cc2C[C@@]3(O)[C@H]1C5 | 108

organism: Mus musculus; assay: Antinociceptive effect was determined at 100 nM in mouse; type: functional; settings: not given

Row | SMILES | Activity
24 | Oc1ccc2c3c1O[C@H]1c4ncc(-c5ccc(Cl)cc5)cc4C[C@@]4(O)[C@@H](C2)N(CC2CC2)CC[C@]314 | 21%

biological target: Delta-type opioid receptor (Mus musculus) (UniProt P32300); settings: Vas deferens

Row | SMILES | Ke
25 | Oc1ccc2c3c1O[C@H]1c4ncc(-c5ccc(Cl)cc5)cc4C[C@H]4[C@@H](C2)N(CC2CC2)CC[C@]314 | 6 nM
26 | Oc1ccc2c3c1O[C@H]1c4ncc(-c5ccccc5)cc4C[C@@]4(O)[C@@H](C2)N(CC2CC2)CC[C@]314 | 3.7 nM

biological target: Delta-type opioid receptor (Mus musculus) (UniProt P32300); assay: Agonist activity by the maximum response towards opioid receptor delta 1 induced contractions in mouse vas deferens (MVD) smooth muscle contraction assays; type: functional, tissue-based; settings: not given; in short: as §1

Row | SMILES | Response
27 | Oc1ccc2c3c1O[C@H]1c4ncccc4C[C@@]4(O)[C@@H](C2)N(CC2CC2)CC[C@]314 | 0%
28 | Oc1ccc2c3c1O[C@H]1c4ncc(-c5ccc(Cl)cc5)cc4C[C@@]4(O)[C@@H](C2)N(CC2CC2)CC[C@]314 | 21%
29 | Oc1ccc2c3c1O[C@H]1c4[nH]c5ccccc5c4C[C@@]4(O)[C@@H](C2)N(CC2CC2)CC[C@]314 [NALTRINDOLE] | 16% and 18%
30 | Oc1ccc2c3c1O[C@H]1c4ncc(-c5ccccc5)cc4C[C@@]4(O)[C@@H](C2)N(CC2CC2)CC[C@]314 | 4.7%

biological target: T2, Kappa-type opioid receptor (Cavia porcellus, UniProt P41144); assay: Agonistic activity towards Opioid receptor kappa 1 was determined in [35S]GTP-gamma-S, binding assay in guinea pig caudate; g = not active as an agonist; type: functional; settings: not given; in short: as §2
T2 sequence (P41144 whole entry): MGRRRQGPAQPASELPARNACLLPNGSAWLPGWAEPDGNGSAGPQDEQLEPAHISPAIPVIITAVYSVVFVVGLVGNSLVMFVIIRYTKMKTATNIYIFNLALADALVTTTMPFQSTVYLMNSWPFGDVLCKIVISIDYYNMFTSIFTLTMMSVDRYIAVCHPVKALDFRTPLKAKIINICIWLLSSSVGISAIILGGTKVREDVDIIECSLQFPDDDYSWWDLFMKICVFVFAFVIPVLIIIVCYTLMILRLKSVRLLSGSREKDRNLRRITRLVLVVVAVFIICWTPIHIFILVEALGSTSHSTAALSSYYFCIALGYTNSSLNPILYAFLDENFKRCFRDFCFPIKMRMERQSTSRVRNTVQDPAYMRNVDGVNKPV

Row | SMILES | EC50
31 | Oc1ccc2c3c1O[C@H]1c4ncc(-c5ccc(Cl)cc5)cc4C[C@@]4(O)[C@@H](C2)N(CC2CC2)CC[C@]314 | Not Active
32 | Oc1ccc2c3c1O[C@H]1c4[nH]c5ccccc5c4C[C@@]4(O)[C@@H](C2)N(CC2CC2)CC[C@]314 [NALTRINDOLE] | Not Active
33 | Oc1ccc2c3c1O[C@H]1c4ncc(-c5ccc(Cl)cc5)cc4C[C@H]4[C@@H](C2)N(CC2CC2)CC[C@]314 | Not Active

biological target: T2, Kappa-type opioid receptor; assay: Binding affinity at Opioid receptor kappa 1 by displacement of [3H]U-69593 in guinea pig brain membranes; type: cell membranes, Membrane; settings: not given

Row | SMILES | Ki
34 | C[C@@H](NC(=O)[C@@H](N)Cc1ccc(O)cc1)C(=O)NCC(=O)N(C)[C@@H](Cc1ccccc1)C(=O)NCCO [DAMGO] | 5820 nM
35 | Oc1ccc2c3c1O[C@H]1c4[nH]c5ccccc5c4C[C@@]4(O)[C@@H](C2)N(CC2CC2)CC[C@]314 [NALTRINDOLE] | 75 nM
36 | C=CCN1C[C@H](C)N([C@H](c2ccc(C(=O)N(CC)CC)cc2)c2cccc(OC)c2)C[C@H]1C [SNC-80] | 8760 nM
37 | COc1ccc2c3c1O[C@H]1c4ncc(-c5ccc(Cl)cc5)cc4C[C@@]4(O)[C@@H](C2)N(C)CC[C@]314 | > 7100 nM
38 | COc1ccc2c3c1O[C@H]1c4ncc(-c5ccc(Br)cc5)cc4C[C@@]4(O)[C@@H](C2)N(C)CC[C@]314 | 7370 nM
39 | CN1CC[C@]23c4c5ccc(O)c4O[C@H]2c2ncc(-c4ccc(Br)cc4)cc2C[C@@]3(O)[C@H]1C5 | 432 nM

biological target: Mu-type opioid receptor (Rattus norvegicus, UniProt P33535); assay: Binding affinity at Opioid receptor mu 1 by displacement of [3H]DAMGO in rat brain membrane; type: cell membranes; settings: not given
Sequence (P33535 whole entry): as the sequence (P33535 whole entry, looked up) above

Row | SMILES | Ki
40 | C=CCN1C[C@H](C)N([C@H](c2ccc(C(=O)N(CC)CC)cc2)c2cccc(OC)c2)C[C@H]1C [SNC-80] | 8070 nM
41 | COc1ccc2c3c1O[C@H]1c4ncc(-c5ccc(Br)cc5)cc4C[C@@]4(O)[C@@H](C2)N(C)CC[C@]314 | 1890 nM
42 | CN1CC[C@]23c4c5ccc(O)c4O[C@H]2c2ncc(-c4ccc(Br)cc4)cc2C[C@@]3(O)[C@H]1C5 | 196 nM

biological target: Mu-type opioid receptor (Cavia porcellus) (UniProt P97266); settings: Ileum

Row | SMILES | Ke
43 | Oc1ccc2c3c1O[C@H]1c4ncc(-c5ccccc5)cc4C[C@@]4(O)[C@@H](C2)N(CC2CC2)CC[C@]314 | 43 nM
